Reference: ChEMBL document CHEMBL3596156, “Synthesis and bioevaluation of heterocyclic derivatives of Cleistanthin-A” (Bioorg Med Chem, 2015)
Active and inactive are the calls of the source. The rule behind the calls is not given here.

Tests used:
[1] = tested on: WRL68; assay: Cytotoxicity against human WRL68 cells assessed as inhibition of cell proliferation after 72 hrs by MTT assay; assay type: cell-based; details: WRL68, 72 h
Procedure, shortened: (§1)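 MTT antiproliferation screen across HCT-116, HepG2, A549 and HeLa tumour lines, with WRL-68 normal cells run in parallel.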

[2] = tested on: A549; assay: Cytotoxicity against human A549 cells assessed as inhibition of cell proliferation after 72 hrs by MTT assay; assay type: functional, cell-based; details: A549, 72 h; procedure, shortened: as §1
[3] = tested on: HepG2; assay: Cytotoxicity against human HepG2 cells assessed as inhibition of cell proliferation after 72 hrs by MTT assay; assay type: functional, cell-based; details: HepG2, 72 h; procedure, shortened: as §1
[4] = tested on: HCT-116; assay: Cytotoxicity against human HCT116 cells assessed as inhibition of cell proliferation after 72 hrs by MTT assay; assay type: functional, cell-based; details: HCT-116, 72 h; procedure, shortened: as §1
[5] = tested on: HeLa; assay: Cytotoxicity against human HeLa cells assessed as inhibition of cell proliferation after 72 hrs by MTT assay; assay type: functional, cell-based; procedure, shortened: as §1
[6] = tested on: HepG2; assay: Inhibition of V-ATPase in human HepG2 cells assessed as decrease in lysosomal pH at 1 uM after 48 hrs by LysoTracker Red staining-based confocal microscopic analysis relative to control; assay type: cell-based
Procedure, shortened: (§2)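 HepG2 cells stained with LysoTracker Red (pH-sensitive dye), then loaded sequentially with the agent. Test concentrations were 0, 15, 30 or 60 nM; diphyllin was used at 1 µM as positive control. Cells were exposed for 48 h, and lysosomal acidity was judged by red fluorescence on confocal microscopy versus untreated cells.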

[7] = tested on: HepG2; assay: Inhibition of V-ATPase in human HepG2 cells assessed as release of phosphate at 15 to 60 nM after 48 hrs by colorimetric assay; assay type: cell-based
Procedure, shortened: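 HepG2 cells treated 48 h with 0, 15, 30 or 60 nM, diphyllin as positive control. V-ATPase activity then measured using a commercial V-ATPase activity assay kit.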

[8] = tested on: HepG2; assay: Inhibition of V-ATPase in human HepG2 cells assessed as decrease in lysosomal pH at 60 nM after 48 hrs by LysoTracker Red staining-based confocal microscopic analysis relative to control; assay type: cell-based; procedure, shortened: as §2
[9] = tested on: HepG2; assay: Cytotoxicity against human HepG2 cells assessed as inhibition of cell viability at 15 to 60 nM after 24 to 72 hrs by MTT assay; assay type: functional, cell-based
Procedure, shortened: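 HepG2 cells exposed to 0, 15, 30 or 60 nM for 24, 48 and 72 h; viability read by MTT.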

[10] = tested on: HepG2; assay: Inhibition of V-ATPase in human HepG2 cells assessed as decrease in cytosolic pH at 15 to 60 nM after 24 to 48 hrs by BCECF-AM probe-based spectrofluorophotometric analysis; assay type: cell-based
[11] = tested on: HepG2; assay: Inhibition of V-ATPase in human HepG2 cells assessed as release of phosphate at 60 nM after 48 hrs by colorimetric assay relative to control; values are per cent of control
[12] = tested on: HepG2; assay: Inhibition of V-ATPase in human HepG2 cells assessed as release of phosphate at 30 nM after 48 hrs by colorimetric assay relative to control; values are per cent of control

SMILES	IC50 [1]	IC50 [2]	IC50 [3]	IC50 [4]	IC50 [5]	inhibition [6]	inhibition [7]	inhibition [8]	inhibition [9]	inhibition [10]	level, % of control [11]	level, % of control [12]
COc1cc2c(O[C@@H]3OC[C@@H](OC)[C@H](OC)[C@H]3OCCCCCCCN3CCC(O)CC3)c3c(c(-c4ccc5c(c4)OCO5)c2cc1OC)C(=O)OC3	> 0.2 µM	> 0.2 µM	> 0.2 µM	0.073 µM	> 0.2 µM	–	–	–	–	–	–	–
COc1cc2c(O[C@@H]3OC[C@@H](OC)[C@H](OC)[C@H]3OCCCCCCN3CCN(C)CC3)c3c(c(-c4ccc5c(c4)OCO5)c2cc1OC)C(=O)OC3	> 0.2 µM	0.036 µM	0.039 µM	0.032 µM	0.032 µM	–	–	–	–	–	–	–
COc1cc2c(O[C@@H]3OC[C@@H](OC)[C@H](OC)[C@H]3OCCCCCCCN3CCN(CCO)CC3)c3c(c(-c4ccc5c(c4)OCO5)c2cc1OC)C(=O)OC3	> 0.2 µM	> 0.2 µM	> 0.2 µM	0.029 µM	> 0.2 µM	–	–	–	–	–	–	–
COc1cc2c(O[C@@H]3OC[C@@H](OC)[C@H](OC)[C@H]3O)c3c(c(-c4ccc5c(c4)OCO5)c2cc1OC)C(=O)OC3 [CLEISTANTHIN]	> 0.2 µM	0.004 µM	0.008 µM	0.001 µM	0.019 µM	–	–	–	–	–	–	–
COc1cc2c(O[C@@H]3OC[C@@H](OC)[C@H](OC)[C@H]3OCCCCCCCCN3CCCCC3)c3c(c(-c4ccc5c(c4)OCO5)c2cc1OC)C(=O)OC3	> 0.2 µM	> 0.2 µM	0.052 µM	0.015 µM	> 0.2 µM	–	–	–	–	–	–	–
COc1cc2c(O[C@@H]3OC[C@@H](OC)[C@H](OC)[C@H]3OCCCCCCCCN3CCN(CCO)CC3)c3c(c(-c4ccc5c(c4)OCO5)c2cc1OC)C(=O)OC3	> 0.2 µM	0.029 µM	0.025 µM	0.027 µM	0.055 µM	–	–	–	–	–	–	–
COc1cc2c(O[C@@H]3OC[C@@H](OC)[C@H](OC)[C@H]3OCCCCCCCN3CCN(C)CC3)c3c(c(-c4ccc5c(c4)OCO5)c2cc1OC)C(=O)OC3	> 0.2 µM	0.023 µM	0.041 µM	0.027 µM	0.051 µM	–	–	–	–	–	–	–
COc1cc2c(O[C@@H]3OC[C@@H](OC)[C@H](OC)[C@H]3OCCCCCCCCN3CCN(C)CC3)c3c(c(-c4ccc5c(c4)OCO5)c2cc1OC)C(=O)OC3	> 0.2 µM	0.025 µM	0.039 µM	0.011 µM	0.091 µM	–	–	–	–	–	–	–
COc1cc2c(O)c3c(c(-c4ccc5c(c4)OCO5)c2cc1OC)C(=O)OC3	–	–	–	–	–	Active	Active	–	–	–	–	–
COc1cc2c(O[C@@H]3OC[C@@H](OC)[C@H](OC)[C@H]3OCCCCCCN3CCN(CCO)CC3)c3c(c(-c4ccc5c(c4)OCO5)c2cc1OC)C(=O)OC3	> 0.2 µM	0.019 µM	0.033 µM	0.023 µM	0.025 µM	–	–	–	–	–	–	–
COc1cc2c(O[C@@H]3OC[C@@H](OC)[C@H](OC)[C@H]3OCCCCCCCN3CCOCC3)c3c(c(-c4ccc5c(c4)OCO5)c2cc1OC)C(=O)OC3	> 0.2 µM	0.023 µM	0.043 µM	0.028 µM	0.028 µM	–	–	–	–	–	–	–
COc1cc2c(O[C@@H]3OC[C@@H](OC)[C@H](OC)[C@H]3OCCCCCCCCN3CCOCC3)c3c(c(-c4ccc5c(c4)OCO5)c2cc1OC)C(=O)OC3	> 0.2 µM	0.026 µM	0.026 µM	0.025 µM	0.045 µM	–	–	–	–	–	–	–
COc1cc2c(O[C@@H]3OC[C@@H](OC)[C@H](OC)[C@H]3OCCCCCCN3CCCCC3)c3c(c(-c4ccc5c(c4)OCO5)c2cc1OC)C(=O)OC3	> 0.2 µM	0.026 µM	0.034 µM	0.023 µM	0.036 µM	–	–	–	–	–	–	–
COc1cc2c(O[C@@H]3OC[C@@H](OC)[C@H](OC)[C@H]3OCCCCCCN3CCC(O)CC3)c3c(c(-c4ccc5c(c4)OCO5)c2cc1OC)C(=O)OC3	> 0.2 µM	0.023 µM	0.03 µM	0.022 µM	0.032 µM	–	–	–	–	–	–	–
COc1cc2c(O[C@@H]3OC[C@@H](OC)[C@H](OC)[C@H]3OCCCCCCN3CCOCC3)c3c(c(-c4ccc5c(c4)OCO5)c2cc1OC)C(=O)OC3	> 0.2 µM	0.026 µM	0.03 µM	0.021 µM	0.02 µM	–	–	Active	Active	Active	56%	62%
COc1cc2c(O[C@@H]3OC[C@@H](OC)[C@H](OC)[C@H]3OCCCCCCCCN3CCC(O)CC3)c3c(c(-c4ccc5c(c4)OCO5)c2cc1OC)C(=O)OC3	> 0.2 µM	0.026 µM	> 0.2 µM	0.012 µM	0.1 µM	–	–	–	–	–	–	–
